Assay results published in ChEMBL document CHEMBL1147111, “In vitro and in vivo activities of synthetic trioxolanes against major human schistosome species” (Antimicrob Agents Chemother, 2007).
Activity calls are given as the source filed them. The rule behind the calls is not given here.

What was measured:
[1] = test system: Schistosoma mansoni; assay: Antischistosomal activity against NMRI mouse juvenile Schistosoma mansoni infection model assessed as reduction of total worm burden at 200 mg/kg, po after 28 days; type: functional; set-up: scale not given: the % may be the effect or the level left
In short: (§1)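 Juvenile-infection model: mice carrying Liberian-strain S. mansoni got one oral dose at day 21 postinfection, as a suspension in 7% Tween 80/3% ethanol. There were 3–5 per group, plus untreated controls. Necropsy by exsanguination followed 28 days after treatment. Liver and mesenteric-vein worms were collected, sexed and counted. Total and female burden reductions were calculated versus controls, with Kruskal-Wallis testing.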

[2] = test system: Schistosoma mansoni; assay: Antischistosomal activity against NMRI mouse juvenile Schistosoma mansoni infection model assessed as number of cured mouse at 200 mg/kg, po after 28 days; type: functional, organism-based; set-up: dose 200 mg/kg; in short: as §1
[3] = test system: Schistosoma mansoni; assay: Antischistosomal activity against NMRI mouse juvenile Schistosoma mansoni infection model assessed as reduction of female worm burden at 200 mg/kg, po after 28 days; type: functional; set-up: scale not given: the % may be the effect or the level left; in short: as §1
[4] = test system: Schistosoma mansoni; assay: Antischistosomal activity against Schistosoma mansoni assessed as worm death at 20 ug/ml after 24 hrs; type: functional, organism-based
In short: (§2)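 Adult S. mansoni (Liberian strain, 49-day-old) were held two males and two females per well, in duplicate, in Hanks' balanced salt solution with 20% calf serum, 300 IU/ml penicillin and 300 μg/ml streptomycin. Drug was given at 20 μg/ml final from a 1 mg/ml stock in 60% DMSO; solvent control was 1.2% DMSO. Incubation was at 37°C in 5% CO2. Worms were scored under a dissecting microscope at 24, 48 and 72 h for death, motor activity and tegument.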

[5] = test system: Mus musculus; assay: Toxicity in NMRI mouse with adult Schistosoma mansoni infection at 400 mg/kg, po after 48 to 96 hrs; type: organism-based; set-up: dose 400 mg/kg, route oral; conditions: in vivo
In short: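 Mice carrying a 49-day S. mansoni (Liberian strain) infection were given a single oral 400 mg/kg dose as a suspension in 7% Tween 80/3% ethanol. Deaths occurring 48–96 h after treatment were recorded.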

[6] = test system: Schistosoma mansoni; assay: Antischistosomal activity against Schistosoma mansoni assessed as worm death at 20 ug/ml after 72 hrs; type: functional, organism-based; in short: as §2
[7] = test system: Schistosoma mansoni; assay: Tegumental alteration in Schistosoma mansoni at 20 ug/ml after 72 hrs; type: functional, organism-based; in short: as §2
[8] = test system: Schistosoma mansoni; assay: Reduction of motor activity of Schistosoma mansoni at 20 ug/ml after 72 hrs; type: functional, organism-based; in short: as §2
[9] = test system: Schistosoma mansoni; assay: Antischistosomal activity against NMRI mouse adult Schistosoma mansoni infection model assessed as reduction of total worm burden at 400 mg/kg, po after 28 days; type: functional; set-up: scale not given: the % may be the effect or the level left
In short: (§3)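 Mice with a Liberian-strain S. mansoni infection were dosed at 49 days postinfection with a single oral dose of compound suspended in 7% Tween 80/3% ethanol. Groups held 3–5 animals, with untreated controls. At 28 days posttreatment, animals were killed by bleeding. Worms in liver and mesenteric veins were removed, sexed and counted. Reductions were calculated against controls and tested by Kruskal-Wallis.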

[10] = test system: Schistosoma mansoni; assay: Antischistosomal activity against NMRI mouse adult Schistosoma mansoni infection model assessed as reduction of female worm burden at 400 mg/kg, po after 28 days; type: functional; set-up: scale not given: the % may be the effect or the level left; in short: as §3
[11] = test system: Schistosoma mansoni; assay: Antischistosomal activity against Syrian golden hamster adult Schistosoma mansoni infection model assessed as number of cured mouse at 100 mg/kg, po after 28 days; type: functional, organism-based; set-up: dose 100 mg/kg
In short: (§4)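 Hamsters infected with Liberian-strain S. mansoni were treated once orally at 21 days (juvenile lines) or 49 days (adult lines) postinfection. Doses were 50, 100 or 200 mg/kg, in 7% Tween 80/3% ethanol suspension. Groups had 3–4 animals, with untreated controls. After 28 days, animals were bled out. Worms from liver and mesenteric veins were sexed and counted, and cures and burden reductions versus controls were recorded (Kruskal-Wallis).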

[12] = test system: Schistosoma mansoni; assay: Antischistosomal activity against Syrian golden hamster adult Schistosoma mansoni infection model assessed as number of cured mouse at 200 mg/kg, po after 28 days; type: functional, organism-based; set-up: dose 200 mg/kg; in short: as §4
[13] = test system: Schistosoma mansoni; assay: Antischistosomal activity against NMRI mouse adult Schistosoma mansoni infection model assessed as number of cured mouse at 400 mg/kg, po after 28 days; type: functional, organism-based; set-up: dose 400 mg/kg; in short: as §3
[14] = test system: Schistosoma mansoni; assay: Antischistosomal activity against Syrian golden hamster juvenile Schistosoma mansoni infection model assessed as number of cured mouse at 100 mg/kg, po after 28 days; type: functional, organism-based; set-up: dose 100 mg/kg; in short: as §4
[15] = test system: Schistosoma mansoni; assay: Antischistosomal activity against Syrian golden hamster juvenile Schistosoma mansoni infection model assessed as reduction of total worm burden at 100 mg/kg, po after 28 days; type: functional; set-up: scale not given: the % may be the effect or the level left; in short: as §4
[16] = test system: Schistosoma mansoni; assay: Antischistosomal activity against Syrian golden hamster juvenile Schistosoma mansoni infection model assessed as reduction of female worm burden at 200 mg/kg, po after 28 days; type: functional; set-up: scale not given: the % may be the effect or the level left; in short: as §4
[17] = test system: Schistosoma mansoni; assay: Antischistosomal activity against Syrian golden hamster juvenile Schistosoma mansoni infection model assessed as reduction of female worm burden at 50 mg/kg, po after 28 days; type: functional; set-up: scale not given: the % may be the effect or the level left; in short: as §4
[18] = test system: Schistosoma mansoni; assay: Antischistosomal activity against Syrian golden hamster juvenile Schistosoma mansoni infection model assessed as reduction of female worm burden at 100 mg/kg, po after 28 days; type: functional; set-up: scale not given: the % may be the effect or the level left; in short: as §4
[19] = test system: Schistosoma mansoni; assay: Antischistosomal activity against Syrian golden hamster adult Schistosoma mansoni infection model assessed as reduction of total worm burden at 50 mg/kg, po after 28 days; type: functional; set-up: scale not given: the % may be the effect or the level left; in short: as §4
[20] = test system: Schistosoma mansoni; assay: Antischistosomal activity against Syrian golden hamster adult Schistosoma mansoni infection model assessed as reduction of total worm burden at 100 mg/kg, po after 28 days; type: functional; set-up: scale not given: the % may be the effect or the level left; in short: as §4
[21] = test system: Schistosoma mansoni; assay: Antischistosomal activity against Syrian golden hamster adult Schistosoma mansoni infection model assessed as reduction of female worm burden at 200 mg/kg, po after 28 days; type: functional; set-up: scale not given: the % may be the effect or the level left; in short: as §4
[22] = test system: Schistosoma mansoni; assay: Antischistosomal activity against Syrian golden hamster juvenile Schistosoma mansoni infection model assessed as number of cured mouse at 50 mg/kg, po after 28 days; type: functional, organism-based; set-up: dose 50 mg/kg; in short: as §4
[23] = test system: Schistosoma mansoni; assay: Antischistosomal activity against Syrian golden hamster juvenile Schistosoma mansoni infection model assessed as reduction of total worm burden at 50 mg/kg, po after 28 days; type: functional; set-up: scale not given: the % may be the effect or the level left; in short: as §4
[24] = test system: Schistosoma mansoni; assay: Antischistosomal activity against Syrian golden hamster adult Schistosoma mansoni infection model assessed as reduction of female worm burden at 50 mg/kg, po after 28 days; type: functional; set-up: scale not given: the % may be the effect or the level left; in short: as §4
[25] = test system: Schistosoma mansoni; assay: Antischistosomal activity against Syrian golden hamster adult Schistosoma mansoni infection model assessed as reduction of female worm burden at 100 mg/kg, po after 28 days; type: functional; set-up: scale not given: the % may be the effect or the level left; in short: as §4
[26] = test system: Schistosoma mansoni; assay: Antischistosomal activity against Syrian golden hamster adult Schistosoma mansoni infection model assessed as number of cured mouse at 50 mg/kg, po after 28 days; type: functional, organism-based; set-up: dose 50 mg/kg; in short: as §4
[27] = test system: Schistosoma mansoni; assay: Antischistosomal activity against Syrian golden hamster juvenile Schistosoma mansoni infection model assessed as reduction of total worm burden at 200 mg/kg, po after 28 days; type: functional; set-up: scale not given: the % may be the effect or the level left; in short: as §4

## C1CCC2(CC1)OCC1(O2)C2CC3CC(C2)CC1C3 (stereo unspecified)
[1]
  Activity: 2%
[2]
  Activity: inactive
[3]
  Activity: 4.8%

## C1CCC2(CC1)COC1(CCCCC1)OO2
[1]
  Activity: 0%
[2]
  Activity: inactive
[3]
  Activity: 0%

## C1CCC2(CC1)COC1(OO2)C2CC3CC(C2)CC1C3 (stereo unspecified)
[1]
  Activity: 5.4%
[2]
  Activity: inactive
[3]
  Activity: 3.9%

## NC[C@H]1CC[C@]2(CC1)OOC1(O2)C2CC3CC(C2)CC1C3 (stereo partly specified)
[4]
  Activity: inactive
[5]
  Activity: Toxic
[6]
  Activity: Active
[7]
  Activity: Active
[1]
  Activity: 85%
[2]
  Activity: inactive
[8]
  Activity: inactive
[3]
  Activity: 83.7%
[9]
  Activity: 16.6%
[10]
  Activity: 25%

## Oc1ccc([C@H]2CC[C@]3(CC2)OO[C@]2(O3)C3CC4CC(C3)CC2C4)cc1
[11]
  Activity: inactive
[12]
  Activity: inactive
[13]
  Activity: inactive
[14]
  Activity: inactive
[15]
  Activity: 84%
[16]
  Activity: 86.4%
[17]
  Activity: 78.7%
[18]
  Activity: 80.5%
[19]
  Activity: 46.6%
[1]
  Activity: 95.4%
[2]
  Activity: inactive
[20]
  Activity: 52.4%
[21]
  Activity: 69.7%
[22]
  Activity: inactive
[23]
  Activity: 82.7%
[24]
  Activity: 36.7%
[3]
  Activity: 96.2%
[9]
  Activity: 52.2%
[25]
  Activity: 41.2%
[10]
  Activity: 64.9%
[26]
  Activity: inactive
[27]
  Activity: 86.5%
